Measurements reported in ChEMBL document CHEMBL3351386, “Multidrug resistance (MDR) reversers: High activity and efficacy in a series of asymmetrical N,N-bis(alkanol)amine aryl esters” (Eur J Med Chem, 2014).

Legend:
Format in all cases: cell-based
[1] = Modulatory activity at P-gp in human K562/DOX cells assessed as increase in nuclear concentration of pirarubicin by spectrofluorometric assay; conditions: K562/Adr, read-out: I50
K562 [2] = experiment: Intrinsic cytotoxicity against human K562 cells at 0.1 to 3 uM after 72 hrs by MTT assay; conditions: k562, 72 h
Summary of the method: (§1)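 K562 parental and P-gp-overexpressing K562/DOX cells, exponential phase (3 × 10⁵ cells/mL), seeded at 3000 cells/well. Test compounds alone at 0.1, 1.0 or 3.0 µM, without doxorubicin. Incubated 37 °C, 5% CO₂, 72 h. MTT added, further 3 h incubation, formazan crystals inspected microscopically.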

K562 [3] = experiment: Intrinsic cytotoxicity against doxorubicin-resistant human K562 cells at 3 uM after 72 hrs by MTT assay; conditions: k562, 72 h; summary of the method: as §1
[4] = target: ATP-dependent translocase ABCB1 (Homo sapiens, UniProt P08183); experiment: Modulatory activity at P-gp in doxorubicin-resistant human K562 cells assessed as MDR-reversing activity by measuring doxorubicin-induced cell mortality after 72 hrs by MTT assay relative to untreated control; conditions: k562, 72 h
Summary of the method: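 K562/DOX (P-gp-overexpressing, doxorubicin-resistant) cells in exponential growth were seeded at 3000 cells/well. Doxorubicin was given alone or with modulator at 0.1, 1.0 or 3.0 µM, and incubated 72 h at 37 °C in 5% CO2. Viability was read by MTT with a further 3 h incubation. Reversal fold is the doxorubicin IC50 without modulator divided by the IC50 with modulator. Values are the mean of ≥3 determinations, each with quadruplicate cultures.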

Sequence of ATP-dependent translocase ABCB1 (P08183 whole entry): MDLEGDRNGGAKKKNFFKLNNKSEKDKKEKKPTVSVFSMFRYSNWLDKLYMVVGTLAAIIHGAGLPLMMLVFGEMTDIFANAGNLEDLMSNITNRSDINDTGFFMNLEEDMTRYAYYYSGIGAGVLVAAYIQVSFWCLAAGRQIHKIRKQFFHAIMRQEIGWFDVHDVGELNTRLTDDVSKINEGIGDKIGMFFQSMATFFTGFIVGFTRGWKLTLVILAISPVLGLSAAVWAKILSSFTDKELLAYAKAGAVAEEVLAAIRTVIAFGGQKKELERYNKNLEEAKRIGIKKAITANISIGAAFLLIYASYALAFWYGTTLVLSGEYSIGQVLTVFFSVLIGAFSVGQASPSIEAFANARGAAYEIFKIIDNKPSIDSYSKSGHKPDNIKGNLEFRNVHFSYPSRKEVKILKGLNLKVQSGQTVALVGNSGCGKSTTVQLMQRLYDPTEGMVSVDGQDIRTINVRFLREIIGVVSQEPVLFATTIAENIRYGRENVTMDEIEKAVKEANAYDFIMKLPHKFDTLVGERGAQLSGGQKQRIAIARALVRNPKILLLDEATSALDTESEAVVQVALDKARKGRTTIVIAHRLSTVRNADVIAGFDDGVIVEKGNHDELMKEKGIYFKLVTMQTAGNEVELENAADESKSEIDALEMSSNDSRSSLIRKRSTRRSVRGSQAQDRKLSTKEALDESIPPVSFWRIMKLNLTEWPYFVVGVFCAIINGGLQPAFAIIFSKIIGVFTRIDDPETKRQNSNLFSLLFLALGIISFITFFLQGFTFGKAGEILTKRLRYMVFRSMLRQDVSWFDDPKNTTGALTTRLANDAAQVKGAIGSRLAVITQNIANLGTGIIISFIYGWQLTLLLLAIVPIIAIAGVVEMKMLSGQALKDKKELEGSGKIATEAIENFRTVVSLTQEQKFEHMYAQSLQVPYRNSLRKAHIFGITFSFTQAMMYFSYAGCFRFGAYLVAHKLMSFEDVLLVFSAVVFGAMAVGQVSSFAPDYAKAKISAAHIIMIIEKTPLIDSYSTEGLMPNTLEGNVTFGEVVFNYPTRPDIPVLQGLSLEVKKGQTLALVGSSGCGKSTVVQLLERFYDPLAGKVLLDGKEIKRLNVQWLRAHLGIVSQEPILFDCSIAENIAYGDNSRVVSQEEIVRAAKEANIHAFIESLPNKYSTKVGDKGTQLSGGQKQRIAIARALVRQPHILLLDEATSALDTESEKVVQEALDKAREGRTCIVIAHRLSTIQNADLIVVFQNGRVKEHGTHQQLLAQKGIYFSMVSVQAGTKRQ

| Structure (SMILES) | IC50 [1] | further results |
| --- | --- | --- |
| COc1cc(/C=C/C(=O)OCCCCN(C)CCCCOC(=O)c2cc(OC)c(OC)c(OC)c2)cc(OC)c1OC | 1530 nM | – |
| COc1cc(/C=C/C(=O)OCCCCCN(C)CCCOC(=O)c2c3ccccc3cc3ccccc23)cc(OC)c1OC | 40 nM | mortality [4]: 100%; Activity (K562 [2]): Non-toxic; Activity (K562 [3]): <= 20% |
| COc1ccc2nccc(C(=O)OCCCN(C)CCCOC(=O)/C=C/c3cc(OC)c(OC)c(OC)c3)c2c1 | 880 nM | – |
| COc1ccc2nccc(C(=O)OCCCCCN(C)CCCCCOC(=O)/C=C/c3cc(OC)c(OC)c(OC)c3)c2c1 | 750 nM | – |
| C=C[C@@H]1CN2CC[C@H]1C[C@H]2[C@H](OCC(=O)OCCCCCN(C)CCCCCOC(=O)/C=C/c1cc(OC)c(OC)c(OC)c1)c1ccnc2ccc(OC)cc12 | 3430 nM | – |
| C=C[C@@H]1CN2CC[C@H]1C[C@H]2[C@@H](OCC(=O)OCCCCCN(C)CCCCCOC(=O)/C=C/c1cc(OC)c(OC)c(OC)c1)c1ccnc2ccc(OC)cc12 | 2650 nM | – |
| C=C[C@@H]1CN2CC[C@H]1C[C@H]2[C@H](OCC(=O)OCCCN(C)CCCOC(=O)/C=C/c1cc(OC)c(OC)c(OC)c1)c1ccnc2ccc(OC)cc12 | 5060 nM | – |
| COc1cc(C#CC(=O)OCCCCN(C)CCCCOC(=O)c2cc(OC)c(OC)c(OC)c2)cc(OC)c1OC | 1030 nM | – |
| COc1cc(/C=C/C(=O)OCCCCN(C)CCCCOC(=O)c2c3ccccc3cc3ccccc23)cc(OC)c1OC | 70 nM | mortality [4]: 100%; Activity (K562 [2]): Non-toxic; Activity (K562 [3]): <= 20% |
| C=C[C@@H]1CN2CC[C@H]1C[C@H]2[C@@H](OCC(=O)OCCCN(C)CCCOC(=O)/C=C/c1cc(OC)c(OC)c(OC)c1)c1ccnc2ccc(OC)cc12 | 4790 nM | – |
| COc1cc(C#CC(=O)OCCCN(C)CCCOC(=O)c2cc(OC)c(OC)c(OC)c2)cc(OC)c1OC | 1000 nM | – |

Continued by falling IC50 [1], values first:

| IC50 [1] | Structure (SMILES) | further results |
| --- | --- | --- |
| 700 nM | COc1cc(C#CC(=O)OCCCN(C)CCCOC(=O)c2c3ccccc3cc3ccccc23)cc(OC)c1OC | – |
| 500 nM | COc1cc(/C=C/C(=O)OCCCN(C)CCCOC(=O)C2c3ccccc3-c3ccccc32)cc(OC)c1OC | – |
| 350 nM | COc1cc(/C=C/C(=O)OCCCN(C)CCCCCOC(=O)C2c3ccccc3-c3ccccc32)cc(OC)c1OC | – |
| 340 nM | COc1cc(C#CC(=O)OCCCCCN(C)CCCCCOC(=O)c2c3ccccc3cc3ccccc23)cc(OC)c1OC | – |
| 310 nM | COc1cc(C#CC(=O)OCCCCCN(C)CCCOC(=O)c2cc(OC)c(OC)c(OC)c2)cc(OC)c1OC | – |
| 290 nM | COc1cc(C#CC(=O)OCCCCCN(C)CCCCCOC(=O)c2cc(OC)c(OC)c(OC)c2)cc(OC)c1OC | – |
| 270 nM | COc1cc(/C=C/C(=O)OCCCN(C)CCCCCOC(=O)c2cc(OC)c(OC)c(OC)c2)cc(OC)c1OC | – |
| 260 nM | COc1cc(C#CC(=O)OCCCN(C)CCCCCOC(=O)c2cc(OC)c(OC)c(OC)c2)cc(OC)c1OC | – |
| 190 nM | COc1cc(/C=C/C(=O)OCCCCCN(C)CCCOC(=O)C2c3ccccc3-c3ccccc32)cc(OC)c1OC | – |
| 120 nM | COc1cc(/C=C/C(=O)OCCCCCN(C)CCCOC(=O)c2cc(OC)c(OC)c(OC)c2)cc(OC)c1OC | – |
| 110 nM | COc1cc(/C=C/C(=O)OCCCCN(C)CCCCOC(=O)C2c3ccccc3-c3ccccc32)cc(OC)c1OC | – |
| 110 nM | COc1cc(C#CC(=O)OCCCN(C)CCCCCOC(=O)c2c3ccccc3cc3ccccc23)cc(OC)c1OC | – |
| 100 nM | COc1cc(C#CC(=O)OCCCCCN(C)CCCOC(=O)c2c3ccccc3cc3ccccc23)cc(OC)c1OC | – |
| 100 nM | COc1cc(C#CC(=O)OCCCCN(C)CCCCOC(=O)c2c3ccccc3cc3ccccc23)cc(OC)c1OC | – |
| 40 nM | COc1cc(/C=C/C(=O)OCCCN(C)CCCCCOC(=O)c2c3ccccc3cc3ccccc23)cc(OC)c1OC | Activity (K562 [2]): Non-toxic; Activity (K562 [3]): <= 20% |
